In ChEMBL document CHEMBL1154970, “Replacement of pyrazol-3-yl amine hinge binder with thiazol-2-yl amine: Discovery of potent and selective JAK2 inhibitors” (Bioorg Med Chem Lett, 2010):
pIC50: −log10 of the molar value.

Assays:
[1] = Growth inhibition of mouse BA/F3 cells transfected with recombinant TEL-JAK3 kinase after 48 hrs by alamar blue assay; type: functional, cell-based, BaF3
Outline: (§1)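 Proliferation of Ba/F3 cells transfected with TEL-JAK2 or TEL-JAK3 fusions; GI50 determined.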

[2] = Plasma concentration in nude mouse transplanted with recombinant TEL-JAK2 expressing BA/F3 cells at 10 mg/kg, po dosed on day 10 of transplantation measured after 6 hrs; type: ADME, organism-based, BaF3; parameters: dose 10 mg/kg, route oral
Outline: (§2)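 Female nude mice implanted intravenously with Ba/F3 TEL-JAK2 cells on day 0, then dosed orally once at 10 mg/kg on day 10. Total plasma drug concentration measured at 2 or 6 h post-dose by LC-MS on a C18 column, water/MeCN with 0.1% formic acid; n = 3 per time point.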

[3] = Growth inhibition of mouse BA/F3 cells transfected with recombinant TEL-JAK2 kinase after 48 hrs by alamar blue assay; type: functional, cell-based; details: BaF3, 48 h; outline: as §1
[4] = Plasma concentration in nude mouse transplanted with recombinant TEL-JAK2 expressing BA/F3 cells at 10 mg/kg, po dosed on day 10 of transplantation measured after 2 hrs; type: ADME, organism-based, BaF3; parameters: dose 10 mg/kg, route oral; outline: as §2
[5] = Half life in Han Wistar rat at 3 mg/kg, iv; type: ADME, organism-based; parameters: dose 3 mg/kg, route intravenous; details: in vivo
[6] = target: Voltage-gated inwardly rectifying potassium channel KCNH2 (Homo sapiens, UniProt Q12809)
[7] = Volume of distribution at steady state in Han Wistar rat at 3 mg/kg, iv; type: ADME, organism-based; parameters: dose 3 mg/kg, route intravenous; details: in vivo, read-out: Vdss
BaF3 = assay: Selectivity ratio of GI50 for mouse BA/F3 cells transfected with recombinant TEL-JAK3 kinase to GI50 for mouse BA/F3 cells transfected with recombinant TEL-JAK2 kinase; type: functional, cell-based
Outline: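 Fold selectivity calculated as the TEL-JAK3 Ba/F3 GI50 divided by the TEL-JAK2 Ba/F3 GI50.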

[8] = target: T1, Tyrosine-protein kinase JAK2 (Homo sapiens, UniProt O60674); assay: Inhibition of recombinant JAK2 kinase in presence of 5 mM ATP
[9] = Clearance in Han Wistar rat at 3 mg/kg, iv; type: ADME, organism-based; parameters: dose 3 mg/kg, route intravenous; details: in vivo
[10] = Intrinsic clearance in rat liver microsomes at 2 uM by LC-MS/MS; type: ADME, Microsome
Outline: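 Rat liver microsomes incubated with compound at 2 μM initial concentration; time-dependent disappearance of parent measured by LC–MS/MS to give intrinsic clearance (μL/min/mg).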

[11] = target: T1, Tyrosine-protein kinase JAK2; details: BaF3; 10 mg/kg
[12] = target: T1, Tyrosine-protein kinase JAK2; assay: Inhibition of recombinant JAK2 kinase in presence of ATP
[13] = Solubility of the compound; type: physicochemical
[14] = target: T1, Tyrosine-protein kinase JAK2; assay: Inhibition of recombinant JAK2 kinase in presence of 5 mM ATP
[15] = Mus musculus, BaF3, 48 h, read-out: GI50

Chain of Voltage-gated inwardly rectifying potassium channel KCNH2 (Q12809 whole entry): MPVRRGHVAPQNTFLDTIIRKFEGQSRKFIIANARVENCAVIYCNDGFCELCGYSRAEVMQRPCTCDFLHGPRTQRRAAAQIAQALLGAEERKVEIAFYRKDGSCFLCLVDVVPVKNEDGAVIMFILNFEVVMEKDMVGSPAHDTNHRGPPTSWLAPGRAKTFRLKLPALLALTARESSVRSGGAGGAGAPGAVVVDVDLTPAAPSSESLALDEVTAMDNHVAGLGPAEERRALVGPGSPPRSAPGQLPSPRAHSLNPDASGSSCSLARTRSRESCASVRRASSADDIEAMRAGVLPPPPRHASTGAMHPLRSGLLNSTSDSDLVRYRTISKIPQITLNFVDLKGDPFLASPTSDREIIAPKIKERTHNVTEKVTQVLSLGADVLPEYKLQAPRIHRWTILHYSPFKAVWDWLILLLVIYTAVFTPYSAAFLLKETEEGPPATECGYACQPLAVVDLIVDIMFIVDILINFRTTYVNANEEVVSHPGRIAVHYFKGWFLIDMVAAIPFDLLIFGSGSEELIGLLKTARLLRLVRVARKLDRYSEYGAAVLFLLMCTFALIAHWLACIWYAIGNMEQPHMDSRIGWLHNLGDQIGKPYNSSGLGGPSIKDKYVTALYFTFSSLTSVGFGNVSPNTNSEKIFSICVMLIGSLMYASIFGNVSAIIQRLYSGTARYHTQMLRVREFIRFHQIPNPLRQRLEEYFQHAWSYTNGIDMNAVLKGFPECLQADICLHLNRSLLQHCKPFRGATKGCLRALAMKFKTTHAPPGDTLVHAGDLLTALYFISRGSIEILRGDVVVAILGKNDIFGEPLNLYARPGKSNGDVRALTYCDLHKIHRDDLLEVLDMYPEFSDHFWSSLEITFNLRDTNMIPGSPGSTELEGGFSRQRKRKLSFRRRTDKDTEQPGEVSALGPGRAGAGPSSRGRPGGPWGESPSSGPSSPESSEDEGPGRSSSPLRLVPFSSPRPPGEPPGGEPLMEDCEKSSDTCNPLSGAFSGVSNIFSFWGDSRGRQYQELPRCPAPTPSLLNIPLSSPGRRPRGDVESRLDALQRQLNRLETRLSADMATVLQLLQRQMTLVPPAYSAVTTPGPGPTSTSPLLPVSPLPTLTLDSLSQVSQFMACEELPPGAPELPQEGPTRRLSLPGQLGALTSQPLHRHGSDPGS
T1 sequence (O60674 whole entry): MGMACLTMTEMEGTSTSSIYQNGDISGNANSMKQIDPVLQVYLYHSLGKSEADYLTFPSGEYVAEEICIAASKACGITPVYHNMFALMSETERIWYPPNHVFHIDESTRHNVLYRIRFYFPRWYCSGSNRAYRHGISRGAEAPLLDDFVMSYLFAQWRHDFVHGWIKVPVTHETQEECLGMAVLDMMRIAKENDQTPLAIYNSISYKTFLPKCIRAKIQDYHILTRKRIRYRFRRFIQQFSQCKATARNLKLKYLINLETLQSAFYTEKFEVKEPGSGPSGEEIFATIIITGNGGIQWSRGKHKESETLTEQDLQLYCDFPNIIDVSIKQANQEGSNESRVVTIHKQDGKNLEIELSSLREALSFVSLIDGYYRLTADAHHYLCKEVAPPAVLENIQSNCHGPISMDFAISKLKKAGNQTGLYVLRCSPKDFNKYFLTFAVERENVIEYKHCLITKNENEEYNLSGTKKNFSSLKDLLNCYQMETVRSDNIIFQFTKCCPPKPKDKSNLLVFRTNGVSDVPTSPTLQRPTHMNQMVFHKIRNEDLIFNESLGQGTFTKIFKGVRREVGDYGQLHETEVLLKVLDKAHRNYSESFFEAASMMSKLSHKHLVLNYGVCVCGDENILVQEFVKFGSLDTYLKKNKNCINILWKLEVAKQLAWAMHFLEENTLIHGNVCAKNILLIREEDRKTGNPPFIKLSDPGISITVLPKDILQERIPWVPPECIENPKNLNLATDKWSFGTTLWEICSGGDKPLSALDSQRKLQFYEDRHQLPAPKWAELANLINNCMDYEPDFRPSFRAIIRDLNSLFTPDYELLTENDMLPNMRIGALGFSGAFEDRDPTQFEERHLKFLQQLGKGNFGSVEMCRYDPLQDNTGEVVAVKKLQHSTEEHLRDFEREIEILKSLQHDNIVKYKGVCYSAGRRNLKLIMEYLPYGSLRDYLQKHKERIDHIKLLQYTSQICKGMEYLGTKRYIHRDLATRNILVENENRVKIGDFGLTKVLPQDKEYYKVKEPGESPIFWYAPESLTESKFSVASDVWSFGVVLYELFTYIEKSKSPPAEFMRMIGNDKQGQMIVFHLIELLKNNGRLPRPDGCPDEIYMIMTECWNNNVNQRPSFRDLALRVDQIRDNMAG

Cc1cnc(Nc2cc(N3CCOCC3)nc(N[C@@H](C)c3ncc(F)cn3)n2)s1
GI50 [1, 15]: 1100 nM
concentration at 6 h [2]: 146 ng/mL
GI50 ([3]; read-out: GI50): 5 nM
concentration at 2 h [4]: 715 ng/mL
half-life [5]: 1.3 h
pIC50 [6]: < 4.49
Vd [7]: 2.3 L/kg
RatioGI50 (BaF3): 237
pIC50 [8]: 8.52
clearance [9]: 32 mL/min/kg
microsomal CLint at 2 µM [10]: 84 µL/min/mg
inhibition [11]: > 80%

Cc1cnc(Nc2cc(N3CCN(C)CC3)nc(N[C@@H](C)c3ccc(F)cn3)n2)s1
GI50 [1]: 0.62
GI50 [3]: 5 nM
half-life [5]: 1.3 h
pIC50 [6]: 4.89
Vd [7]: 8.5 L/kg
RatioGI50 (BaF3; Mus musculus, BaF3): 129
pIC50 [8]: > 8.52
clearance [9]: 80 mL/min/kg
microsomal CLint at 2 µM [10]: 220 µL/min/mg

Cc1cnc(Nc2nc(N[C@@H](C)c3ncc(F)cn3)nc(N3CCOCC3)c2F)s1
concentration at 6 h [2]: 95 ng/mL
concentration at 2 h [4]: 219 ng/mL

COc1cc(Nc2ncc(C)s2)nc(N[C@@H](C)c2ncc(F)cn2)n1
GI50 [1, 15]: 1500 nM
GI50 ([3]; read-out: GI50): 42 nM
pIC50 [6]: < 4.49
RatioGI50 (BaF3): 35
pIC50 [8]: > 8.52
microsomal CLint at 2 µM [10]: > 100 µL/min/mg

Cc1cnc(Nc2cc(N3CCOCC3)nc(N[C@@H](C)c3ccc(F)cn3)n2)s1
GI50 ([1]; Mus musculus, BaF3, 48 h): 1200 nM
concentration at 6 h [2]: 55 ng/mL
concentration at 2 h [4]: 126 ng/mL
half-life [5]: 1.2 h
pIC50 [6]: 4.92
Vd [7]: 2.8 L/kg
clearance [9]: 38 mL/min/kg
microsomal CLint at 2 µM [10]: > 120 µL/min/mg

C[C@H](Nc1nc(Nc2ncc(C#N)s2)cc(N2CCOCC2)n1)c1ccc(F)cn1
GI50 ([1]; Mus musculus, BaF3, 48 h): 170 nM
GI50 [3]: 36 nM
pIC50 [8]: > 8.52
microsomal CLint at 2 µM [10]: 31 µL/min/mg

Cc1cnc(Nc2cncc(N[C@@H](C)c3ncc(F)cn3)n2)s1
pIC50 [12]: 8.40
pIC50 [8]: 7.31
solubility [13]: > 1000 µM
microsomal CLint at 2 µM [10]: 52 µL/min/mg

C[C@H](Nc1nc(Nc2ncc(C#N)s2)cc(N2CCOCC2)n1)c1ncc(F)cn1
GI50 ([1]; Mus musculus, BaF3, 48 h): 520 nM
RatioGI50 [14]: 0.079
GI50 [3]: 53 nM
RatioGI50 (BaF3): 10
microsomal CLint at 2 µM [10]: 41 µL/min/mg

Cc1cc(Nc2cncc(N[C@@H](C)c3ncc(F)cn3)n2)n[nH]1
pIC50 [12]: > 8.52
half-life [5]: 1.4 h
Vd [7]: 1.1 L/kg
solubility [13]: > 1000 µM
clearance [9]: 14 mL/min/kg
microsomal CLint at 2 µM [10]: < 4 µL/min/mg
